Measured values taken from ChEMBL document CHEMBL1140759, “Synthesis, anti-Toxoplasma gondii and antimicrobial activities of benzaldehyde 4-phenyl-3-thiosemicarbazones and 2-[(phenylmethylene)hydrazono]-4-oxo-3-phenyl-5-thiazolidineacetic acids” (Bioorg Med Chem, 2008).

How the values were obtained:
[1] = system: Mycobacterium tuberculosis; experiment: Antimicrobial activity against Mycobacterium tuberculosis at 300 ug/disc; type: functional; settings: read-out: IZ
Outline: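 Agar disc diffusion: paper discs loaded with compound placed on agar plates seeded with a standardised microbial suspension. DMSO-only discs served as negative control. Chloramphenicol and rifampicin (bacteria) or nistatin (fungi) gave reference zones. Read-out was mean zone of inhibition diameter (mm). Each experiment was run three times and repeated if results differed.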

Toxoplasma gondii [2] = experiment: Antiparasitic activity against Toxoplasma gondii infected african green monkey Vero cells at 20 mM assessed as infected cells; type: functional
Outline: (§1)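 Vero cells were infected with RH-strain tachyzoites (5:1 parasite:cell) for 1 h, washed with PBS, and grown 24 h at 37 °C in medium 199 with 5% FCS. Compound was then added for 24 h. Cells were fixed with Bouin's, stained with Giemsa, and at least 400 cells were counted by light microscopy for the percentage infected. Hydroxyurea and sulfadiazine served as references.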

Toxoplasma gondii [3] = experiment: Antiparasitic activity against Toxoplasma gondii infected african green monkey Vero cells at 0.1 mM assessed as infected cells; type: functional; outline: as §1
Candida [4] = experiment: Antimicrobial activity against Candida sp. IMUR1224 at 300 ug/disc; type: functional; settings: read-out: IZ
Outline: (§2)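 Disc diffusion on agar plates inoculated with a standardized microbial suspension, with paper discs carrying known compound amounts. DMSO-only discs served as negative controls, and chloramphenicol, rifampicin (bacteria) or nistatin (fungi) as references. The read-out is the mean inhibition zone diameter in mm. Each run was done three times and repeated if results differed.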

Toxoplasma gondii [5] = experiment: Inhibition of intracellular parasite Toxoplasma gondii; type: functional, organism-based
Outline: (§3)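 Infected Vero cultures were exposed to compound at 0.01–30 mM for 24 h, in triplicate per assay. IC50 for infected cells and intracellular parasites was derived by non-linear regression, using trypan blue exclusion.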

Toxoplasma gondii [6] = experiment: Antiparasitic activity against Toxoplasma gondii infected african green monkey Vero cells at 2 mM assessed as infected cells; type: functional; outline: as §1
Bacillus subtilis = experiment: Antimicrobial activity against Bacillus subtilis at 300 ug/disc; type: functional; settings: read-out: IZ; outline: as §2
Vero = experiment: Inhibition of uninfected african green monkey Vero cells; type: cell-based; settings: Chlorocebus sabaeus
Klebsiella pneumoniae = experiment: Antimicrobial activity against Klebsiella pneumoniae at 300 ug/disc; type: functional; settings: read-out: IZ; outline: as §2
[7] = system: Mycolicibacterium smegmatis; experiment: Antimicrobial activity against Mycobacterium smegmatis at 300 ug/disc; type: functional; settings: read-out: IZ; outline: as §2
Staphylococcus aureus = experiment: Antimicrobial activity against Staphylococcus aureus at 300 ug/disc; type: functional; settings: read-out: IZ; outline: as §2
Escherichia coli = experiment: Antimicrobial activity against Escherichia coli at 300 ug/disc; type: functional; settings: read-out: IZ; outline: as §2
Candida [8] = experiment: Antimicrobial activity against Candida sp. IMUR4249 at 300 ug/disc; type: functional; settings: read-out: IZ; outline: as §2
Candida [9] = experiment: Antimicrobial activity against Candida sp. IMUR720 at 300 ug/disc; type: functional; settings: read-out: IZ; outline: as §2
Mycolicibacterium phlei = experiment: Antimicrobial activity against Mycobacterium phlei at 300 ug/disc; type: functional; settings: read-out: IZ; outline: as §2
Saccharomyces cerevisiae = experiment: Antimicrobial activity against Saccharomyces cerevisiae at 300 ug/disc; type: functional; settings: read-out: IZ; outline: as §2
Candida albicans = experiment: Antimicrobial activity against Candida albicans at 300 ug/disc; type: functional; settings: read-out: IZ; outline: as §2
Toxoplasma gondii [10] = experiment: Antiparasitic activity against Toxoplasma gondii infected african green monkey Vero cells at 5 mM assessed as infected cells; type: functional; outline: as §1
Micrococcus luteus = experiment: Antimicrobial activity against Micrococcus luteus at 300 ug/disc; type: functional; settings: read-out: IZ; outline: as §2
Toxoplasma gondii [11] = experiment: Inhibition of Toxoplasma gondii infected in african green monkey Vero cells; type: functional, organism-based; outline: as §3
Enterococcus faecalis = experiment: Antimicrobial activity against Streptococcus faecalis at 300 ug/disc; type: functional; settings: read-out: IZ; outline: as §2
Toxoplasma gondii [12] = experiment: Antiparasitic activity against Toxoplasma gondii infected african green monkey Vero cells at 8 mM assessed as infected cells; type: functional; outline: as §1

With `COc1cc(/C=N/N=C2\SC(CC(=O)O)C(=O)N2c2ccccc2)cc(OC)c1OC` (stereo not drawn) the zone of inhibition at 300 µg/disc [1] was less than 7 mm, the Activity (Toxoplasma gondii [2]) was 0% and the Activity (Toxoplasma gondii [3]) was 55.57%. For the same compound, the zone of inhibition at 300 µg/disc (Candida [4]) was less than 7 mm, the IC50 (Toxoplasma gondii [5]) was 0.5 mM and the Activity (Toxoplasma gondii [6]) was 14.33%. For the same compound, the zone of inhibition at 300 µg/disc (Bacillus subtilis) was 19 mm, the IC50 (Vero) was 2 mM and the zone of inhibition at 300 µg/disc (Klebsiella pneumoniae) was less than 7 mm. For the same compound, the zone of inhibition at 300 µg/disc [7] was less than 7 mm, the zone of inhibition at 300 µg/disc (Staphylococcus aureus) was less than 7 mm and the zone of inhibition at 300 µg/disc (Escherichia coli) was less than 7 mm. It also gave a zone of inhibition at 300 µg/disc (Candida [8]) of 15 mm, a zone of inhibition at 300 µg/disc (Candida [9]) of less than 7 mm and a zone of inhibition at 300 µg/disc (Mycolicibacterium phlei) of less than 7 mm. The zone of inhibition at 300 µg/disc (Saccharomyces cerevisiae) was less than 7 mm, the zone of inhibition at 300 µg/disc (Candida albicans) was 10 mm and the Activity (Toxoplasma gondii [10]) was 15.63%. For the same compound, the zone of inhibition at 300 µg/disc (Micrococcus luteus) was 25 mm, the IC50 (Toxoplasma gondii [11]) was 1 mM and the zone of inhibition at 300 µg/disc (Enterococcus faecalis) was less than 7 mm. For the same compound, the Activity (Toxoplasma gondii [12]) was 7.2%.

`O=C(O)CC1S/C(=N\N=C\c2ccccc2)N(c2ccccc2)C1=O` (stereo not drawn) showed a zone of inhibition at 300 µg/disc [1] of 14 mm, an Activity (Toxoplasma gondii [2]) of 0% and an Activity (Toxoplasma gondii [3]) of 69.7%. The zone of inhibition at 300 µg/disc (Candida [4]) was less than 7 mm, the IC50 (Toxoplasma gondii [5]) was 1 mM and the Activity (Toxoplasma gondii [6]) was 48.5%. It also gave a zone of inhibition at 300 µg/disc (Bacillus subtilis) of 15 mm, an IC50 (Vero) of 5 mM and a zone of inhibition at 300 µg/disc (Klebsiella pneumoniae) of less than 7 mm. It also gave a zone of inhibition at 300 µg/disc [7] of 9 mm, a zone of inhibition at 300 µg/disc (Staphylococcus aureus) of less than 7 mm and a zone of inhibition at 300 µg/disc (Escherichia coli) of less than 7 mm. For the same compound, the zone of inhibition at 300 µg/disc (Candida [8]) was less than 7 mm, the zone of inhibition at 300 µg/disc (Candida [9]) was less than 7 mm and the zone of inhibition at 300 µg/disc (Mycolicibacterium phlei) was 7 mm. The zone of inhibition at 300 µg/disc (Saccharomyces cerevisiae) was less than 7 mm, the zone of inhibition at 300 µg/disc (Candida albicans) was 8 mm and the Activity (Toxoplasma gondii [10]) was 14.6%. For the same compound, the zone of inhibition at 300 µg/disc (Micrococcus luteus) was 20 mm, the IC50 (Toxoplasma gondii [11]) was 4 mM and the zone of inhibition at 300 µg/disc (Enterococcus faecalis) was 12 mm. It also gave an Activity (Toxoplasma gondii [12]) of 0%.

`CN(C)c1ccc(/C=N/N=C2\SC(CC(=O)O)C(=O)N2c2ccccc2)cc1` (stereo not drawn) was tested, and the zone of inhibition at 300 µg/disc [1] was less than 7 mm, the Activity (Toxoplasma gondii [2]) was 0% and the Activity (Toxoplasma gondii [3]) was 50.58%. It also gave a zone of inhibition at 300 µg/disc (Candida [4]) of less than 7 mm, an IC50 (Toxoplasma gondii [5]) of 0.05 mM and an Activity (Toxoplasma gondii [6]) of 0%. The zone of inhibition at 300 µg/disc (Bacillus subtilis) was less than 7 mm, the IC50 (Vero) was 1 mM and the zone of inhibition at 300 µg/disc (Klebsiella pneumoniae) was less than 7 mm. For the same compound, the zone of inhibition at 300 µg/disc [7] was less than 7 mm, the zone of inhibition at 300 µg/disc (Staphylococcus aureus) was less than 7 mm and the zone of inhibition at 300 µg/disc (Escherichia coli) was less than 7 mm. It also gave a zone of inhibition at 300 µg/disc (Candida [8]) of 16 mm, a zone of inhibition at 300 µg/disc (Candida [9]) of less than 7 mm and a zone of inhibition at 300 µg/disc (Mycolicibacterium phlei) of less than 7 mm. It also gave a zone of inhibition at 300 µg/disc (Saccharomyces cerevisiae) of less than 7 mm, a zone of inhibition at 300 µg/disc (Candida albicans) of less than 7 mm and an Activity (Toxoplasma gondii [10]) of 0%. It also gave a zone of inhibition at 300 µg/disc (Micrococcus luteus) of 10 mm, an IC50 (Toxoplasma gondii [11]) of 0.05 mM and a zone of inhibition at 300 µg/disc (Enterococcus faecalis) of less than 7 mm. It also gave an Activity (Toxoplasma gondii [12]) of 0%.

For `Cc1cccc(/C=N/N=C2\SC(CC(=O)O)C(=O)N2c2ccccc2)c1` (stereo not drawn), the zone of inhibition at 300 µg/disc [1] was less than 7 mm, the Activity (Toxoplasma gondii [2]) was 0% and the Activity (Toxoplasma gondii [3]) was 66%. For the same compound, the zone of inhibition at 300 µg/disc (Candida [4]) was less than 7 mm, the IC50 (Toxoplasma gondii [5]) was 0.5 mM and the Activity (Toxoplasma gondii [6]) was 15.54%. It also gave a zone of inhibition at 300 µg/disc (Bacillus subtilis) of less than 7 mm, an IC50 (Vero) of 9 mM and a zone of inhibition at 300 µg/disc (Klebsiella pneumoniae) of less than 7 mm. For the same compound, the zone of inhibition at 300 µg/disc [7] was less than 7 mm, the zone of inhibition at 300 µg/disc (Staphylococcus aureus) was less than 7 mm and the zone of inhibition at 300 µg/disc (Escherichia coli) was less than 7 mm. The zone of inhibition at 300 µg/disc (Candida [8]) was less than 7 mm, the zone of inhibition at 300 µg/disc (Candida [9]) was less than 7 mm and the zone of inhibition at 300 µg/disc (Mycolicibacterium phlei) was less than 7 mm. It also gave a zone of inhibition at 300 µg/disc (Saccharomyces cerevisiae) of less than 7 mm, a zone of inhibition at 300 µg/disc (Candida albicans) of 9 mm and an Activity (Toxoplasma gondii [10]) of 16.19%. The zone of inhibition at 300 µg/disc (Micrococcus luteus) was 22 mm, the IC50 (Toxoplasma gondii [11]) was 1 mM and the zone of inhibition at 300 µg/disc (Enterococcus faecalis) was 11 mm. The Activity (Toxoplasma gondii [12]) was 10.13%.
